Assay results taken from PubChem BioAssay AID652196 (Vanderbilt Specialized Chemistry Center, 2013).

Target: Metabotropic glutamate receptor 5 (Rattus norvegicus) (UniProt P31424)
Assay: rat mGlu5 radioligand displacement Ki – biochemical, HEK293A membranes, [3H]methoxyPEPy, full curve, dose response (AID 652196)
Conditions: rmGlu5 HEK293A membranes, [3H]methoxyPEPy displacement
Method in brief: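 Compound: 10 doses, 0.1 nM–10 µM, 1% DMSO; Test system: membranes from HEK293A cells stably expressing rat mGlu5; Technique: Filtration separation of bound radioligand, then scintillation counting; Incubation: membrane, radioligand and compound incubation 1 h at room temperature; Also added: radioligand [3H]methoxyPEPy at 2 nM.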

Sequence of Metabotropic glutamate receptor 5 (Rattus norvegicus) (P31424 whole entry, looked up): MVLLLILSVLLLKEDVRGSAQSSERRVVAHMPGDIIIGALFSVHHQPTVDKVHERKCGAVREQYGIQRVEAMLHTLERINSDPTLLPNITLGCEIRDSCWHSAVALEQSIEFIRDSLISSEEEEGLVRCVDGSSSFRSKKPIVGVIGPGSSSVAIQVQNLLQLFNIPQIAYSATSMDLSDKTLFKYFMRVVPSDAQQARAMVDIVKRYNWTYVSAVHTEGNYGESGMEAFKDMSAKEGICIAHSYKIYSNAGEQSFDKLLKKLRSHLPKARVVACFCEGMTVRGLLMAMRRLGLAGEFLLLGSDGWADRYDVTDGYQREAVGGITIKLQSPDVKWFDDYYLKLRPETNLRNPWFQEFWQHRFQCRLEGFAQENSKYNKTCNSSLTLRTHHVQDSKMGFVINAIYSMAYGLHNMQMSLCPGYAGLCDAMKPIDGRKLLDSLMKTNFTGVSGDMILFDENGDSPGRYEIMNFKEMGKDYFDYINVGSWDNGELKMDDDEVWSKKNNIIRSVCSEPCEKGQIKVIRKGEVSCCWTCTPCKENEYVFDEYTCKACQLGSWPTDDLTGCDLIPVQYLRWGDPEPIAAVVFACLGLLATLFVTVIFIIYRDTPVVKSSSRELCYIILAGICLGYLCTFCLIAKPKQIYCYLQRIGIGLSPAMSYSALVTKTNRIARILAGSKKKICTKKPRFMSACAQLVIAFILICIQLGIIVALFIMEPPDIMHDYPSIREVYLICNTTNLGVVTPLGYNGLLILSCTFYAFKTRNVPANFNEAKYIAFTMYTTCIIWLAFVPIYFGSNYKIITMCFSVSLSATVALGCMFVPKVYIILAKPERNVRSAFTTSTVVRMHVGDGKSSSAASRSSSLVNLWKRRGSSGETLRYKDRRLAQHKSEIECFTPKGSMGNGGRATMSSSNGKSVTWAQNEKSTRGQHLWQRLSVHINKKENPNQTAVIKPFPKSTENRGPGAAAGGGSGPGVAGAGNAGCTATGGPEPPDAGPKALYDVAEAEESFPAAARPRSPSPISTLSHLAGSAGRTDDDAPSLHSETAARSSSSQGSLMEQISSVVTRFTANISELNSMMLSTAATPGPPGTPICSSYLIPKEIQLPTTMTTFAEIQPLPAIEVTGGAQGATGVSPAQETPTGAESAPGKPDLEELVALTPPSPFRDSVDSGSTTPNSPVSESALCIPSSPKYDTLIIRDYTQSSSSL

Structure (SMILES): O=C(c1ccc(C#Cc2cccc(F)c2)cn1)N1CCOCC1
- Ki: 67.7 nM

Structure (SMILES): O=C(c1ccc(C#Cc2cccc(F)c2)cn1)N1CCC1
- Ki: 51.6 nM

Structure (SMILES): O=C(c1ccc(C#Cc2cccc(F)c2)cn1)N1CCC(F)(F)C1
- Ki: 19 nM

Structure (SMILES): O=C(c1ccc(C#Cc2cccc(F)c2)cn1)N1CCCCC1
- Ki: 12.1 nM

Structure (SMILES): CC1CCN1C(=O)c1ccc(C#Cc2cccc(F)c2)cn1 (centres undefined)
- Ki: 5.4 nM

Structure (SMILES): O=C(c1ccc(C#Cc2cccc(F)c2)cn1)N1CC(F)C1
- Ki: 48.7 nM

Structure (SMILES): O=C(c1ccc(C#Cc2cccc(F)c2)cn1)N1CCCCCC1
- Ki: 18.7 nM

Structure (SMILES): O=C(c1ccc(C#Cc2cccc(F)c2)cc1)N1CCC1
- Ki: 29.6 nM

Structure (SMILES): O=C(c1ccc(C#Cc2cccc(F)c2)cn1)N1CC2CC2C1 (centres undefined)
- Ki: 18.2 nM
